From ChEMBL document CHEMBL1131831, “A rapid method to identify exo-protease inhibitors” (Bioorg Med Chem Lett, 1999)

Assays:
[1] = test system: CN(C(=O)[C@@H](CCCCC(=N)N)NC(=O)[C@H](CCCCC(=N)N)NC(=O)OCc1ccccc1)c1ccc(C#C/C=C/c2ccc([N+](=O)[O-])c(O)c2)cc1; assay: Proteolysis constant (Km), when mixed with Cathepsin B enzyme for the conversion of water-soluble compound to fluorescent oil-soluble compound
Outline: (§1)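 Porcine pancreatic trypsin (type IX), porcine pancreatic kallikrein, bovine spleen cathepsin B and porcine pancreatic elastase, each enzyme added to 12 µM substrate solution over mineral oil, shaken at 37 °C. Buffers: trypsin 10 mM Tris-HCl pH 7.8; kallikrein 50 mM Tris pH 9.0; cathepsin B 100 mM potassium phosphate pH 6.0; elastase 10 mM Tris-HCl pH 7.5. Released fluorophore in the oil is diluted with n-heptane and quantified at 424 nm against oil absorbance at 272 nm.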

[2] = target: T1, Neutrophil elastase (Homo sapiens) (UniProt P08246); assay: Proteolysis rate constant (Kcat), when mixed with human leukocyte elastase (HLE)enzyme for the conversion of water-soluble compound to fluorescent oil-soluble compound
T1 sequence (whole entry): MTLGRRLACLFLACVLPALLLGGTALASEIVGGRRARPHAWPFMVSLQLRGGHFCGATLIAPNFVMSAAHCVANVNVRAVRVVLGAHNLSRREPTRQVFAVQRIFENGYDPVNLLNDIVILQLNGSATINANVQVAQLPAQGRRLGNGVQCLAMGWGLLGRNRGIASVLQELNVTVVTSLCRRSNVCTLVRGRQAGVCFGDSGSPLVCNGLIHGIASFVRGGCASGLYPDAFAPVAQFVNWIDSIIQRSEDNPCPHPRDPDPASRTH
Outline: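 Human leukocyte elastase (1 unit = 1.2 µg; releases 1 µmol/min p-nitrophenol from N-t-BOC-L-alanine-p-nitrophenyl ester, pH 6.5, 37 °C) in 50 mM NaOAc, 100 mM NaCl, 8 mM NaN3 pH 6.0. Enzyme mixed with 12 µM substrate in buffer under a trace mineral-oil layer, shaken at 37 °C. Released fluorophore extracted into oil, diluted with n-heptane, quantified by absorbance at 424 nm against oil at 272 nm.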

[3] = Ratio of proteolysis rate constant (Kcat) to that of proteolysis constant (Km) was determined; outline: as §1
[4] = target: T2, Chymotrypsin-like elastase family member 2A (Sus scrofa) (UniProt P08419); assay: Proteolysis rate constant (Kcat), when mixed with elastase enzyme for the conversion of water-soluble compound to fluorescent oil-soluble compound; outline: as §1
T2 sequence (whole entry): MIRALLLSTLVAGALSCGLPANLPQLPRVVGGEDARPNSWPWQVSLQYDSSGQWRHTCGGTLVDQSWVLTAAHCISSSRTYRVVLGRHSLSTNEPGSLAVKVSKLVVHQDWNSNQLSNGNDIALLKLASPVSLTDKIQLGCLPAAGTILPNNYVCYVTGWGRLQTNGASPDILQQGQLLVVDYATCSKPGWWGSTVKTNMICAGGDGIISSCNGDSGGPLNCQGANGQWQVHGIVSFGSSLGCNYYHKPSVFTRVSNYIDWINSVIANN

k cat [4] | Compound | Km [1] | k cat [2] | k cat/Km [3]
 | Cathepsin B (Bos taurus), P07688 | 129 µM |  | 
 | CC(C)C[C@H](NC(=O)[C@H](N)Cc1ccc(O)cc1)C(=O)N[C@@H](C(=O)N(C)c1ccc(C#C/C=C/c2ccc([N+](=O)[O-])c(O)c2)cc1)C(C)C |  | 3.6 s⁻¹ | 225000 M⁻¹ s⁻¹
145 s⁻¹ | COCCOCCOCCOCCOC(=O)N[C@@H](C)C(=O)N[C@H](C)C(=O)N(C)c1ccc(C#C/C=C/c2ccc([N+](=O)[O-])c(O)c2)cc1 |  |  | 446000 M⁻¹ s⁻¹
